Screening results from PubChem BioAssay.
Compounds with a hit are over-represented: about 2.2% of the library has one in this group of screens.
CHRM1 agonist = agonists of human M1 muscarinic receptor; CHO-K1 hM1, Fluo-8 calcium fluorescence, agonist mode; 0% DMSO, 100% acetylcholine EC100; activation, % at 3 µM; hit rate 0.33% among 360,000; AID 588814; P11229;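 active = activation above the run's mean compound activation plus 3 SD, cut at about 16% in these data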;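 note: peak over basal fluorescence ratio within a 140 s kinetic read after compound addition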
Target sequence (P11229 whole entry, looked up): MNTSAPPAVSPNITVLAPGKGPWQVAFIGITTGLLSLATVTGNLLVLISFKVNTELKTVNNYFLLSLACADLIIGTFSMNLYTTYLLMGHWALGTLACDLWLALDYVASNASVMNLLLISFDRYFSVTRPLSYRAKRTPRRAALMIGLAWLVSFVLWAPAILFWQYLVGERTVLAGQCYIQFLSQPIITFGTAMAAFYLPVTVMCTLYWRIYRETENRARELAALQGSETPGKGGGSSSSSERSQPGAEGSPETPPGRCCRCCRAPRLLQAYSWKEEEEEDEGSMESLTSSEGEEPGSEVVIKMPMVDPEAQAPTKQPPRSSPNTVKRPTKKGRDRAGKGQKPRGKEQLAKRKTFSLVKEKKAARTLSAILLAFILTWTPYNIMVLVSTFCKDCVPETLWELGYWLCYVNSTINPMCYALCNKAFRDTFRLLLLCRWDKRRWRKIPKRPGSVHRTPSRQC
CHRM5 PAM = positive allosteric modulators of human muscarinic M5 receptor; activation, % at 3 µM; CHO-K1 hM5, Fluo-8 calcium, ACh EC20 PAM; 0% = ACh EC20, 100% = ACh EC100; hit rate 0.3% among 360,000;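 active = activation above the run cutoff, the mean activation of all test compounds plus 3 SD, cut at about 18% in these data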
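Replicates: One well per compound, no replicates | System: Human M5 receptor in CHO-K1 cells | Benchmarks: Low control EC20 acetylcholine (0%), high control EC100 acetylcholine (100%) | Probe or stimulus: Acetylcholine, EC20 level | Times: Fluo-8 loading 80 min at 37 °C plus 30 min room temperature | Signal: Intracellular calcium via Fluo-8 fluorescence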
CHRM5 agonist = CHRM5 agonism in calcium assay | CHO-K1 hM5 cells, Fluo-8 calcium fluorescence; 0% DMSO wells, 100% maximal acetylcholine response | activation, % at 3 µM | P08912 | hit rate 0.19% among 360,000;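 active = activation above the run's mean over test compounds plus 3 SD, cut at about 23% in these data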;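 note: signal is peak over basal fluorescence ratio across the kinetic read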
M1 PAM = positive allosteric modulators of human M1 muscarinic receptor. CHO-K1 hM1, Fluo-8 calcium fluorescence, ACh EC20; 0% = ACh EC20, 100% = maximal ACh. hit rate 0.088% among 360,000. activation, % at 3 µM. P11229; in the data active = activation above about 19%, passing the limit was not always enough
M5 antag = blocks acetylcholine activation of human M5 receptor | P08912 | CHO-hM5 cells, Fluo-8 calcium fluorescence, ACh EC80 | inhibition, % at 3 µM | hit rate 0.59% among 360,000 | AID 624040;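 active = inhibition above a per-plate cutoff, the mean of that plate's test compounds plus 3 SD, cut at about 27% in these data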;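 note: 0% = acetylcholine EC80 with DMSO and 100% = DMSO without agonist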
CHRM1 antagonist = antagonists of human M1 muscarinic receptor. inhibition, % at 3 µM. hit rate 1.3% among 360,000. CHO-K1 hM1, Fluo-8 calcium fluorescence, ACh EC80 antagonist;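 active = percent inhibition above its own plate's cutoff, namely the mean of that plate's compound wells plus 3 SD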;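 note: peak over basal fluorescence ratio during 140 s after agonist addition; 0% = ACh EC80 plus DMSO and 100% = DMSO alone without agonist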
* hit, by the source's call.

SMILES	CHRM1 agonist	CHRM5 PAM	CHRM5 agonist	M1 PAM	M5 antag	CHRM1 antagonist
CN(C(=O)COC(=O)c1ccc(S(=O)(=O)N2CCCC2)cc1)c1ccccc1	-6	-2	-16	-22	11	50*
O=C(Nc1cccc(-c2nc3ccccc3[nH]2)c1)c1cccc(NC(=O)c2ccco2)c1	-3	-16	3	-14	16	37*
COC(=O)c1cccc(NC(=O)Nc2ccc(Cl)c(Cl)c2)c1	4	-26	12	-23	32*	43*
CCN1CCC2(CC1)N=C(c1ccc(F)cc1)C(=S)N2C(=O)c1ccc(C(C)(C)C)cc1	-15	-19	-8	-28	76*	101*
CC/C(=N\NC(=O)C(N)=O)c1ccccc1O	-2	4	1	10	-8	0
O=[N+]([O-])c1ccccc1S(=O)(=O)N1CCN(C2CCN(Cc3ccccc3)CC2)CC1	-6	-11	-9	-21	16	54*
C=CCOc1ccc(C(c2c(C)n(C)n(-c3ccccc3)c2=O)c2c(C)n(C)n(-c3ccccc3)c2=O)cc1	-10	-7	-7	-6	-1	5
Cc1ccc(CNC(=O)CCC2CCCN(Cc3cccc4ncccc34)C2)o1 (stereo unspecified)	-12	2	-2	-11	2	3
O=C(NCCCCCCNC(=O)c1ccccc1O)c1ccccc1O	-1	-19	6	-23	28*	32*
Cc1cc(NC(=O)NC2CC(=O)N(c3ccc4c(c3)OCCO4)C2)no1 (stereo unspecified)	-5	2	-3	7	2	-28
Cc1nn(C)c(C(=O)N/N=C/c2ccccc2)c1[N+](=O)[O-]	-6	-4	-13	-23	-6	21*
CCC(CC)NC(=O)Cc1ccc(F)cc1	-3	-2	-1	0	10	7
CC(=O)Nc1ccc(NC(=O)c2cc[n+]([O-])cc2)cc1	-3	-6	-3	-1	29*	0
COc1ccc(C(O)Cc2nccn2C)cc1 (stereo unspecified)	-6	1	-1	1	1	-5
CC(C)CN(C(=O)COC(=O)c1ccccn1)c1c(N)n(Cc2ccccc2)c(=O)[nH]c1=O	-3	8	-3	9	-1	-11
CC1(C(=O)NS(=O)(=O)c2ccccc2Cl)CCN1C(=O)C1CCCCC1 (stereo unspecified)	-3	0	0	-2	0	15
CCOC(=O)Cn1c2c(c(=N)c3c1CCC3)CCC2	-5	4	-4	2	-6	0
O=C(CN1CCN(S(=O)(=O)c2ccccc2F)CC1)Nc1ccccc1C(=O)c1ccccc1	-8	-5	-4	-2	-17	0
O=C(NNc1ccccc1)Nc1cc(Cl)ccc1Cl	-3	19*	0	5	8	-17
CC(C)(C)c1ccc(OCCC(=O)OCC(=O)N2c3ccccc3NC(=O)C2(C)C)cc1	2	-35	3	-13	36*	34*
O=C(Nc1ccc2ccccc2c1)c1ccccc1Cl	-5	-4	-2	-2	2	-4
O=c1cc(CSc2ccc(Cl)cc2)nc(-c2ccccn2)[nH]1	-2	-7	-3	0	3	10
CCn1c(SCC(=O)Nc2ccc3[nH]c(=O)[nH]c3c2)nc2ccccc21	-9	-7	-1	-21	6	50*
COc1ccc(CCN(/C=C2\Sc3ccccc3C2=O)C(C)=O)cc1OC	0	13	5	20	-1	-20
CC1CCC(NC(=O)COc2ccc(C(=O)c3ccccc3)cc2)CC1 (stereo unspecified)	-2	1	0	10	-6	-17
CCN(CC)c1ccc(C(=C2C=CC(=[N+](CC)CC)C=C2)c2ccc(N(CC)CC)cc2)cc1	2	-17	19	-7	36*	46*
Fc1c(F)c(F)c(CSc2nc3ccccc3[nH]2)c(F)c1F	-3	-4	-3	-3	1	5
